Most compounds without a hit are left out; they make up all but 4.1% or so of the library.
KCC2 mod = KCC2 cotransporter modulators, thallium flux, primary screen, cell-based, HEK293 KCC2, FluoZin-2 fluorescence, MLSMR. Solute carrier family 12 member 5 (Homo sapiens), Q9H2X9. KCC2 cells, thallium flux FluoZin-2 fluorescence. B-score of Tl+ flux slope (higher = more flux/activation; lower = inhibition) at 10 µM. hit rate 2.2% among 190,000. AID 1456, 2008;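 active = thallium flux slope and its plate-corrected score both differing from the plate sample mean at a set confidence after two filtering rounds, in either direction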;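 also: slope of fluorescence scaled to starting intensity during 10 to 20 s after thallium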
KCNK9 inh = KCNK9 potassium channel inhibitors, primary screen, HEK293 cells, thallium flux; FluxOR thallium flux fluorescence; active compounds read low; B-score at 10 µM; hit rate 1.2% among 310,000;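 active = ratio B-score over 3 SD below the library mean, with starting fluorescence within 5 SD of its mean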;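 also: negative B-score means less thallium flux so channel inhibition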
Target sequence (Q9NPC2 whole entry, looked up): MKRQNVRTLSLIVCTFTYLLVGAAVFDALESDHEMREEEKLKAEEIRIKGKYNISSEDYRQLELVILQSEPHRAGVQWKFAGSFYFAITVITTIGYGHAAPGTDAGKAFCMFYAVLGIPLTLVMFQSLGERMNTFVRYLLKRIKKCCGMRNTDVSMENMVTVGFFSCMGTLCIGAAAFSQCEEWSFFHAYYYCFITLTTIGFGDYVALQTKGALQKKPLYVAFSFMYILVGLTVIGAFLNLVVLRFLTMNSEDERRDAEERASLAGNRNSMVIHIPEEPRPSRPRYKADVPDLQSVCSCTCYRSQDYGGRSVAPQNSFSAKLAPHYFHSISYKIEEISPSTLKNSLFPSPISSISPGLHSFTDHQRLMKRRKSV
KCNK3 block = human KCNK3 channel inhibitors, primary screen, CHO cells, FluxOR thallium flux, B-score; FluxOR fluorescence; active compounds read low; AID 602410, 2012; B-score at 10 µM; hit rate 0.84% among 340,000;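 active = B-score under library mean minus 4 SD, starting fluorescence ratio at most library mean plus 5 SD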;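 also: more negative B-score means stronger inhibition of thallium flux through KCNK3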
hERG protect = hERG rescue from dofetilide block, primary screen, cell-based, CHO-hERG, FluxOR thallium flux, dofetilide IC70 | Voltage-gated inwardly rectifying potassium channel KCNH2 (Homo sapiens), Q12809 | dofetilide IC70 present | activation (rescue from dofetilide block), less the hit threshold, % at 10 µM | hit rate 0.51% among 310,000 | AID 1511, 2009;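 active = activation above the mean of controls blocked by dofetilide plus 5 SD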;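 also: thallium influx through hERG after potassium depolarization seen as dye fluorescence rise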
KCNQ1 block = inhibitors of human KCNQ1 channel, primary screen, cell-based, thallium flux, high-throughput. hit rate 1.3% among 310,000. CHO-K1 KCNQ1, FluxOR thallium flux fluorescence; active compounds read high. Potassium voltage-gated channel subfamily KQT member 1 (Homo sapiens), P51787. AID 2642, 2010. B-score at 10 µM;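 active = compounds whose thallium flux B-score, printed positive for inhibition, exceeds three library SD while starting fluorescence stays within three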;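 also: channel opened by potassium depolarization with thallium stimulus after 20 min compound exposure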
KCNQ1 pot = potentiators or activators of KCNQ1 channel, primary screen, cell-based, thallium flux, high-throughput | Potassium voltage-gated channel subfamily KQT member 1 (Homo sapiens), P51787 | CHO-K1 KCNQ1, thallium flux FluxOR fluorescence; active compounds read high | B-score at 10 µM | hit rate 0.35% among 310,000;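 active = fluorescence ratio B-score, a plate-corrected score, at least three library SD, with initial intensity B-score within 5 SD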
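Schedule – 37 °C overnight plating, 90-min dark dye load, 20-min compound pretreatment · System – stable KCNQ1 CHO-K1 line · Probe or stimulus – thallium- and potassium-containing depolarizing buffer · Measured by – kinetic FluxOR fluorescence, 10 s baseline plus 110 s post-stimulus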
Active calls of the source: *.

CC1(C)CC2CC(C)(CN2C(=S)Nc2ccccc2)C1 (centres undefined) was read as KCC2 mod 0.45, KCNK9 inh inactive, KCNK3 block inactive, hERG protect -10, KCNQ1 block inactive and KCNQ1 pot inactive.
O=C(NC1CCCC1)C(=O)N(Cc1cccnc1)C(C(=O)NC1CCCC1)c1ccco1 (centres undefined) was read as KCC2 mod 0.12, KCNK9 inh inactive, KCNK3 block inactive, hERG protect 1, KCNQ1 block inactive and KCNQ1 pot inactive.
`Cc1ccc(CN2CCN(/N=C/c3cc(Br)ccc3F)CC2)cc1` gave KCNK9 inh inactive, KCNK3 block inactive, hERG protect -2, KCNQ1 block inactive and KCNQ1 pot inactive.
CCc1ccc(/C=C/C(=O)C2C(=O)c3ccccc3C2=O)cc1 was read as KCC2 mod 19*, KCNK9 inh inactive, KCNK3 block inactive, hERG protect 28*, KCNQ1 block inactive and KCNQ1 pot 28*.
Screening O=C(CSc1nnc(SCc2ccc(Cl)cc2)s1)N/N=C/c1c[nH]c2ccccc12 returned KCC2 mod -2.4, KCNK9 inh inactive, KCNK3 block inactive, hERG protect -11, KCNQ1 block inactive and KCNQ1 pot inactive.
COc1cccc(C(=O)Nc2nc(-c3ccccc3)c(-c3ccccc3)o2)c1 was read as KCC2 mod 29*, KCNK9 inh inactive, KCNK3 block inactive, hERG protect -7, KCNQ1 block inactive and KCNQ1 pot 9*.
Screening O=C(Nc1nc(-c2ccccc2)cs1)c1ccco1 returned KCC2 mod -2.2, KCNK9 inh inactive, KCNK3 block inactive, hERG protect -12, KCNQ1 block inactive and KCNQ1 pot inactive.
Screening NC(=O)CC(NC(=O)c1ccccc1)c1ccc(N2CCC(Cc3ccccc3)CC2)c([N+](=O)[O-])c1 (centres undefined) returned KCNK9 inh -6.8*, KCNK3 block inactive, hERG protect -17, KCNQ1 block inactive and KCNQ1 pot inactive.
Screening O=C(NNc1ccccc1Br)C(=O)n1ccc2ccccc21 returned KCC2 mod 12*, KCNK9 inh inactive, KCNK3 block inactive, hERG protect -4, KCNQ1 block inactive and KCNQ1 pot inactive.
For C[C@H](NC(=O)c1nc[nH]c1C(=O)NCCCCCNC(=O)OC(C)(C)C)C(=O)OCc1ccccc1 the results were KCC2 mod -4.4*, KCNK9 inh inactive, KCNK3 block inactive, hERG protect -26, KCNQ1 block inactive and KCNQ1 pot inactive.
For O=C(O)C1(c2ccccc2)CCN(S(=O)(=O)c2cccs2)CC1 the results were KCC2 mod -0.33, KCNK9 inh inactive, KCNK3 block inactive, hERG protect 5.2*, KCNQ1 block inactive and KCNQ1 pot inactive.
`CSC1=NSC2=NC(=O)/C(=C/c3coc4ccc(O)cc4c3=O)C(=N)N12` gave KCC2 mod inactive, KCNK9 inh inactive, KCNK3 block inactive, hERG protect -47, KCNQ1 block 9* and KCNQ1 pot inactive.
Screening CC12CC3CC(C)(C1)CC(C(=O)N1CCN(C(=O)C4CCCO4)CC1)(C3)C2 (centres undefined) returned KCNK9 inh inactive, KCNK3 block inactive, hERG protect -5, KCNQ1 block inactive and KCNQ1 pot inactive.
For COc1ccc(Cl)cc1NC(=O)CN(C)C(=O)c1cc2c(F)cccc2s1 the results were KCNK3 block -8.8*.
For COc1ccc(NC(=S)NNc2ccc([N+](=O)[O-])cc2S(=O)(=O)Nc2ccc(C)cc2C)cc1 the results were KCC2 mod -0.5, KCNK9 inh inactive, KCNK3 block inactive, hERG protect -25, KCNQ1 block 7* and KCNQ1 pot inactive.
For Cc1ccc(/C=C2\SC(=S)N(NS(=O)(=O)c3ccc(C)cc3)C2=O)cc1 the results were KCNK9 inh inactive, KCNK3 block inactive, hERG protect -5, KCNQ1 block inactive and KCNQ1 pot 27*.
For CC(=O)C(=Nc1ccc(Cl)cc1Cl)NNc1cccc(Cl)c1 the results were KCNK9 inh inactive, KCNK3 block inactive, hERG protect -9, KCNQ1 block 10* and KCNQ1 pot inactive.
Screening COc1cc(C(F)(F)F)ccc1C(=O)NCCc1ccco1 returned KCNK9 inh inactive, KCNK3 block inactive, hERG protect -3, KCNQ1 block inactive and KCNQ1 pot inactive.
For O=C(Nc1ccc(N2CCCC2)c(S(=O)(=O)Nc2cccc(C(F)(F)F)c2)c1)c1cccs1 the results were KCC2 mod 0.07, KCNK9 inh -7*, KCNK3 block inactive, hERG protect -8, KCNQ1 block inactive and KCNQ1 pot inactive.
Screening O=C(CCc1ccccc1Cl)Nc1ccc(S(=O)(=O)N2CCOCC2)cc1 returned KCNK9 inh inactive, KCNK3 block inactive, hERG protect 7.0*, KCNQ1 block inactive and KCNQ1 pot inactive.
For c1ccc(NC2=NCCN2CC2CCCC2)cc1 the results were KCNK9 inh inactive, KCNK3 block inactive, hERG protect 4.9*, KCNQ1 block inactive and KCNQ1 pot inactive.
`CC(C)c1cccc(C(C)C)c1NC(=O)CN1CCCC1` gave KCNK9 inh inactive, KCNK3 block inactive, hERG protect -5, KCNQ1 block inactive and KCNQ1 pot inactive.
`CCOc1ccccc1OCC(=O)OCC(=O)c1c(C)[nH]c2ccccc12` gave KCNK9 inh inactive, KCNK3 block inactive, hERG protect -13, KCNQ1 block inactive and KCNQ1 pot inactive.
Screening COCc1c(C(=O)Nc2cccc(S(=O)(=O)N3CCCCC3)c2)oc2ccccc12 returned KCNK3 block -9.3*.
`O=C(N/N=C/c1cc(Cl)cc([N+](=O)[O-])c1O)NC12CC3CC(CC(C3)C1)C2` gave KCC2 mod 0.27, KCNK9 inh inactive, KCNK3 block inactive, hERG protect -2, KCNQ1 block inactive and KCNQ1 pot inactive.
`CCOC(=O)C1CCCN1C(=O)C1(NC(C)=O)CCCC1` (centres undefined) gave KCNK3 block inactive.
COC(=O)c1ccc(OC(=O)CS(=O)c2ccccc2[N+](=O)[O-])cc1 (centres undefined) was read as KCC2 mod 0.025, KCNK9 inh inactive, KCNK3 block inactive, hERG protect -15, KCNQ1 block inactive and KCNQ1 pot inactive.
CCOC(=O)[C@@H]1[C@H]2COc3ccccc3[C@H]2N2C(=O)N(c3cccc(Cl)c3)C(=O)[C@@]12C was read as KCNK9 inh inactive, KCNK3 block inactive, hERG protect -6, KCNQ1 block inactive and KCNQ1 pot inactive.

High-throughput results: PubChem, several laboratories
